Reference: ChEMBL document CHEMBL3286105, “Design, synthesis and antifungal activity of novel triazole derivatives containing substituted 1,2,3-triazole-piperdine side chains” (2014)
In brackets after ≈: the same amount, converted by molar mass.

Tests used:
Type in all cases: functional
Aspergillus fumigatus = test: Antifungal activity against Aspergillus fumigatus assessed as growth inhibition after 7 days by serial dilution method; settings: 168 h
Nakaseomyces glabratus = test: Antifungal activity against Candida glabrata assessed as growth inhibition after 24 hrs by serial dilution method
Outline: (§1)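 Candida strains were ATCC or clinical isolates. Compounds were dissolved in DMSO and serially diluted in growth medium. Plates were incubated at 35 °C and read at 24 h. MIC was the lowest concentration giving turbidity at […]80% inhibition relative to the growth control.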

Nannizzia gypsea = test: Antifungal activity against Microsporum gypseum assessed as growth inhibition by serial dilution method
Outline: (§2)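 Compounds were dissolved in DMSO and diluted in growth medium. Incubation was at 28 °C. MIC was the lowest concentration with turbidity at the 80% inhibition threshold relative to the drug-free growth control.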

Candida parapsilosis = test: Antifungal activity against Candida parapsilosis assessed as growth inhibition after 24 hrs by serial dilution method; settings: Lodderomyces parapsilosis; outline: as §1
Cryptococcus neoformans = test: Antifungal activity against Cryptococcus neoformans assessed as growth inhibition after 72 hrs by serial dilution method
Outline: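 Compounds were taken up in DMSO and diluted in growth medium. Incubation was at 35 °C with MIC read at 72 h. MIC was the lowest concentration at which turbidity reached the 80% inhibition cutoff against the untreated growth control.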

Candida albicans = test: Antifungal activity against Candida albicans assessed as growth inhibition after 24 hrs by serial dilution method; outline: as §1
Trichophyton rubrum = test: Antifungal activity against Trichophyton rubrum assessed as growth inhibition by serial dilution method; outline: as §2

Structure (SMILES) | MIC80 (Aspergillus fumigatus) | MIC80 (Nakaseomyces glabratus) | MIC80 (Nannizzia gypsea) | MIC80 (Candida parapsilosis) | MIC80 (Cryptococcus neoformans) | MIC80 (Candida albicans) | MIC80 (Trichophyton rubrum)
CCc1cn(C2CCN(CC(O)(Cn3cncn3)c3ccc(F)cc3F)CC2)nn1 (configuration not stated) | 64 µg/mL (≈ 153 µM) | 0.5 µg/mL (≈ 1.2 µM) | 8 µg/mL (≈ 19.2 µM) | 1 µg/mL (≈ 2.4 µM) | 1 µg/mL (≈ 2.4 µM) | 0.125 µg/mL (≈ 0.299 µM) | 1 µg/mL (≈ 2.4 µM)
CCCc1cn(C2CCN(CC(O)(Cn3cncn3)c3ccc(F)cc3F)CC2)nn1 (configuration not stated) | 16 µg/mL (≈ 37.1 µM) | 0.25 µg/mL (≈ 0.579 µM) | 4 µg/mL (≈ 9.27 µM) | 1 µg/mL (≈ 2.32 µM) | 0.5 µg/mL (≈ 1.16 µM) | 0.125 µg/mL (≈ 0.29 µM) | 1 µg/mL (≈ 2.32 µM)
OC(CN1CCC(n2cc(C3CC3)nn2)CC1)(Cn1cncn1)c1ccc(F)cc1F (configuration not stated) | 64 µg/mL (≈ 149 µM) | 0.25 µg/mL (≈ 0.582 µM) | 8 µg/mL (≈ 18.6 µM) | 1 µg/mL (≈ 2.33 µM) | 1 µg/mL (≈ 2.33 µM) | 0.125 µg/mL (≈ 0.291 µM) | 2 µg/mL (≈ 4.66 µM)
OC(CN1CCC(n2cc(C3CCCC3)nn2)CC1)(Cn1cncn1)c1ccc(F)cc1F (configuration not stated) | > 64 µg/mL | 4 µg/mL (≈ 8.74 µM) | 64 µg/mL (≈ 140 µM) | 8 µg/mL (≈ 17.5 µM) | 8 µg/mL (≈ 17.5 µM) | 0.5 µg/mL (≈ 1.09 µM) | 16 µg/mL (≈ 35 µM)
COCc1cn(C2CCN(CC(O)(Cn3cncn3)c3ccc(F)cc3F)CC2)nn1 (configuration not stated) | 16 µg/mL (≈ 36.9 µM) | 0.25 µg/mL (≈ 0.577 µM) | 2 µg/mL (≈ 4.61 µM) | 0.5 µg/mL (≈ 1.15 µM) | 0.25 µg/mL (≈ 0.577 µM) | 0.125 µg/mL (≈ 0.288 µM) | 0.5 µg/mL (≈ 1.15 µM)
OCc1cn(C2CCN(CC(O)(Cn3cncn3)c3ccc(F)cc3F)CC2)nn1 (configuration not stated) | > 64 µg/mL | 32 µg/mL (≈ 76.3 µM) | > 64 µg/mL | > 64 µg/mL | 64 µg/mL (≈ 153 µM) | 8 µg/mL (≈ 19.1 µM) | > 64 µg/mL
CC(O)c1cn(C2CCN(CC(O)(Cn3cncn3)c3ccc(F)cc3F)CC2)nn1 (configuration not stated) | > 64 µg/mL | 16 µg/mL (≈ 36.9 µM) | > 64 µg/mL | > 64 µg/mL | 64 µg/mL (≈ 148 µM) | 8 µg/mL (≈ 18.5 µM) | > 64 µg/mL
OCCc1cn(C2CCN(CC(O)(Cn3cncn3)c3ccc(F)cc3F)CC2)nn1 (configuration not stated) | > 64 µg/mL | 16 µg/mL (≈ 36.9 µM) | > 64 µg/mL | > 64 µg/mL | > 64 µg/mL | 4 µg/mL (≈ 9.23 µM) | > 64 µg/mL
OCCCc1cn(C2CCN(CC(O)(Cn3cncn3)c3ccc(F)cc3F)CC2)nn1 (configuration not stated) | > 64 µg/mL | 16 µg/mL (≈ 35.8 µM) | > 64 µg/mL | > 64 µg/mL | > 64 µg/mL | 8 µg/mL (≈ 17.9 µM) | > 64 µg/mL
OCCCCc1cn(C2CCN(CC(O)(Cn3cncn3)c3ccc(F)cc3F)CC2)nn1 (configuration not stated) | > 64 µg/mL | 8 µg/mL (≈ 17.3 µM) | > 64 µg/mL | 32 µg/mL (≈ 69.3 µM) | 32 µg/mL (≈ 69.3 µM) | 4 µg/mL (≈ 8.67 µM) | 64 µg/mL (≈ 139 µM)
OC(c1ccccc1)c1cn(C2CCN(CC(O)(Cn3cncn3)c3ccc(F)cc3F)CC2)nn1 (configuration not stated) | 16 µg/mL (≈ 32.3 µM) | 8 µg/mL (≈ 16.1 µM) | > 64 µg/mL | 8 µg/mL (≈ 16.1 µM) | 32 µg/mL (≈ 64.6 µM) | 2 µg/mL (≈ 4.04 µM) | 32 µg/mL (≈ 64.6 µM)
OC(CN1CCC(n2cc(Cc3ccccc3)nn2)CC1)(Cn1cncn1)c1ccc(F)cc1F (configuration not stated) | 32 µg/mL (≈ 66.7 µM) | 1 µg/mL (≈ 2.09 µM) | 4 µg/mL (≈ 8.34 µM) | 1 µg/mL (≈ 2.09 µM) | 0.5 µg/mL (≈ 1.04 µM) | 0.125 µg/mL (≈ 0.261 µM) | 1 µg/mL (≈ 2.09 µM)
COC(=O)CCCc1cn(C2CCN(CC(O)(Cn3cncn3)c3ccc(F)cc3F)CC2)nn1 (configuration not stated) | 64 µg/mL (≈ 131 µM) | 2 µg/mL (≈ 4.09 µM) | 8 µg/mL (≈ 16.3 µM) | 4 µg/mL (≈ 8.17 µM) | 4 µg/mL (≈ 8.17 µM) | 0.25 µg/mL (≈ 0.511 µM) | 4 µg/mL (≈ 8.17 µM)
O=C(O)CCCc1cn(C2CCN(CC(O)(Cn3cncn3)c3ccc(F)cc3F)CC2)nn1 (configuration not stated) | > 64 µg/mL | 4 µg/mL (≈ 8.41 µM) | 32 µg/mL (≈ 67.3 µM) | 8 µg/mL (≈ 16.8 µM) | 4 µg/mL (≈ 8.41 µM) | 0.5 µg/mL (≈ 1.05 µM) | 4 µg/mL (≈ 8.41 µM)
CCOC(=O)c1cn(C2CCN(CC(O)(Cn3cncn3)c3ccc(F)cc3F)CC2)nn1 (configuration not stated) | > 64 µg/mL | 32 µg/mL (≈ 69.3 µM) | > 64 µg/mL | > 64 µg/mL | > 64 µg/mL | 8 µg/mL (≈ 17.3 µM) | > 64 µg/mL
O=C(O)c1cn(C2CCN(CC(O)(Cn3cncn3)c3ccc(F)cc3F)CC2)nn1 (configuration not stated) | > 64 µg/mL | 8 µg/mL (≈ 18.5 µM) | > 64 µg/mL | 64 µg/mL (≈ 148 µM) | 16 µg/mL (≈ 36.9 µM) | 4 µg/mL (≈ 9.23 µM) | > 64 µg/mL
OC(CN1CCC(n2cc(-c3ccccc3)nn2)CC1)(Cn1cncn1)c1ccc(F)cc1F (configuration not stated) | > 64 µg/mL | 1 µg/mL (≈ 2.15 µM) | 4 µg/mL (≈ 8.59 µM) | 1 µg/mL (≈ 2.15 µM) | 0.25 µg/mL (≈ 0.537 µM) | 0.125 µg/mL (≈ 0.269 µM) | 0.5 µg/mL (≈ 1.07 µM)
OC(CN1CCC(n2cc(-c3cccnc3)nn2)CC1)(Cn1cncn1)c1ccc(F)cc1F (configuration not stated) | 64 µg/mL (≈ 137 µM) | 1 µg/mL (≈ 2.14 µM) | 16 µg/mL (≈ 34.3 µM) | 1 µg/mL (≈ 2.14 µM) | 0.125 µg/mL (≈ 0.268 µM) | 0.125 µg/mL (≈ 0.268 µM) | 4 µg/mL (≈ 8.57 µM)
OC(CN1CCC(n2cc(-c3ccc(Br)cc3)nn2)CC1)(Cn1cncn1)c1ccc(F)cc1F (configuration not stated) | > 64 µg/mL | 0.5 µg/mL (≈ 0.918 µM) | 2 µg/mL (≈ 3.67 µM) | 1 µg/mL (≈ 1.84 µM) | 0.125 µg/mL (≈ 0.23 µM) | 0.125 µg/mL (≈ 0.23 µM) | 0.25 µg/mL (≈ 0.459 µM)
CC(=O)c1ccc(-c2cn(C3CCN(CC(O)(Cn4cncn4)c4ccc(F)cc4F)CC3)nn2)cc1 (configuration not stated) | 64 µg/mL (≈ 126 µM) | 0.5 µg/mL (≈ 0.985 µM) | 2 µg/mL (≈ 3.94 µM) | 0.5 µg/mL (≈ 0.985 µM) | 0.125 µg/mL (≈ 0.246 µM) | 0.0625 µg/mL (≈ 0.123 µM) | 1 µg/mL (≈ 1.97 µM)
CN(C)c1ccc(-c2cn(C3CCN(CC(O)(Cn4cncn4)c4ccc(F)cc4F)CC3)nn2)cc1 (configuration not stated) | 8 µg/mL (≈ 15.7 µM) | 2 µg/mL (≈ 3.93 µM) | 4 µg/mL (≈ 7.87 µM) | 2 µg/mL (≈ 3.93 µM) | 1 µg/mL (≈ 1.97 µM) | 0.25 µg/mL (≈ 0.492 µM) | 2 µg/mL (≈ 3.93 µM)
OC(CN1CCC(n2cc(-c3ccc(OC(F)(F)F)cc3)nn2)CC1)(Cn1cncn1)c1ccc(F)cc1F (configuration not stated) | 8 µg/mL (≈ 14.6 µM) | 0.5 µg/mL (≈ 0.91 µM) | 4 µg/mL (≈ 7.28 µM) | 2 µg/mL (≈ 3.64 µM) | 0.125 µg/mL (≈ 0.227 µM) | 0.0125 µg/mL (≈ 0.0227 µM) | 0.5 µg/mL (≈ 0.91 µM)
COc1cccc(-c2cn(C3CCN(CC(O)(Cn4cncn4)c4ccc(F)cc4F)CC3)nn2)c1 (configuration not stated) | > 64 µg/mL | 2 µg/mL (≈ 4.04 µM) | 32 µg/mL (≈ 64.6 µM) | 4 µg/mL (≈ 8.07 µM) | 0.125 µg/mL (≈ 0.252 µM) | 0.125 µg/mL (≈ 0.252 µM) | 4 µg/mL (≈ 8.07 µM)
Cc1ccccc1-c1cn(C2CCN(CC(O)(Cn3cncn3)c3ccc(F)cc3F)CC2)nn1 (configuration not stated) | > 64 µg/mL | 0.5 µg/mL (≈ 1.04 µM) | 64 µg/mL (≈ 133 µM) | 0.5 µg/mL (≈ 1.04 µM) | 0.25 µg/mL (≈ 0.521 µM) | 0.125 µg/mL (≈ 0.261 µM) | 0.5 µg/mL (≈ 1.04 µM)
OC(Cn1cncn1)(Cn1cncn1)c1ccc(F)cc1F [FLUCONAZOLE] | > 64 µg/mL | 1 µg/mL (≈ 3.27 µM) | 32 µg/mL (≈ 104 µM) | 2 µg/mL (≈ 6.53 µM) | 1 µg/mL (≈ 3.27 µM) | 0.25 µg/mL (≈ 0.816 µM) | 8 µg/mL (≈ 26.1 µM)
CCC(C)n1ncn(-c2ccc(N3CCN(c4ccc(OCC5COC(Cn6cncn6)(c6ccc(Cl)cc6Cl)O5)cc4)CC3)cc2)c1=O (configuration not stated) [ITRACONAZOLE] | 1 µg/mL (≈ 1.42 µM) | 1 µg/mL (≈ 1.42 µM) | 2 µg/mL (≈ 2.83 µM) | 4 µg/mL (≈ 5.67 µM) | 2 µg/mL (≈ 2.83 µM) | 1 µg/mL (≈ 1.42 µM) | 0.5 µg/mL (≈ 0.709 µM)
